This is an account of results in ChEMBL document CHEMBL1135355, “Synthesis of novel water soluble benzylazolium prodrugs of lipophilic azole antifungals” (Bioorg Med Chem Lett, 2002).

The structures appear in SMILES notation.

For data set [1], the system named is Rattus norvegicus. Kind of data set: Effective dose required to inhibit the systemic […] infection was determined in rat by intravenous administration. It is filed as functional. The method in brief: (§1)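 Systemic A. fumigatus CF437 infection in male Fisher rats. Treatment twice on day 1, then once daily for the next 4 days, iv or po as the line states. ED50 taken on day 14.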

Data set [2] concerns Rattus norvegicus. Nature of the data set: Effective dose required to inhibit the systemic […] infection was determined in rat by peroral administration. Type of data set: functional. The following applies: po. The essentials:
as §1

The test system of data set [3] is Rattus norvegicus. Kind of data set: Effective dose required to inhibit the pulmonary […] infection was determined in rat by intravenous administration. Type of data set: functional. The essentials: (§2)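 Pulmonary A. fumigatus CF437 model in male Fisher rats immunosuppressed with cortisone acetate before infection. Dosed twice on the first day and once daily over the following 4 days, iv or po as the line states. ED50 determined on day 14.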

In data set [4] the test system is Rattus norvegicus. Nature of the data set: Effective dose required to inhibit the pulmonary […] infection was determined in rat by peroral administration. It is filed as functional. The conditions noted are these: po. The method in brief:
as §2

Data set [5] relates to Rattus norvegicus. Nature of the data set: Effective dose required to inhibit the systemic Candida albicans infection was determined in rat by peroral administration. The conditions noted are these: po. It is filed as functional. The method in brief:
(§3)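 Male Fisher rats infected systemically with C. albicans ATCC48130. Dosing at 0, 4, 24 and 48 h post-infection, given iv or po as the line states. ED50 derived on day 14.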

Data set [6] has as its system Rattus norvegicus. Kind of data set: Effective dose required to inhibit the systemic Candida albicans infection was determined in rat by intravenous administration. Type of data set: functional. The method in brief: as §3
A short description of data set [7]: Conversion rate of the prodrug in human plasma. It is filed as ADME, cell-free. The essentials:
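Disappearance of prodrug through ester hydrolysis was followed, and the rate was expressed as half-life (T1/2, min).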

Data set [8] in a line: Solubility of the prodrug in water was determined. Type of data set: physicochemical. The following applies: buffer.

`CNCC(=O)Oc1c(C)cc(C[n+]2cnn(C[C@](O)(c3ccc(F)cc3F)[C@@H](C)c3nc(-c4ccc(C#N)cc4)cs3)c2)cc1C.Cl.[Br-]`: the ED50 in the data set with Rattus norvegicus [1] amounted to 17 µmol/kg; in the data set with Rattus norvegicus [2], 19 µmol/kg; in the data set with Rattus norvegicus [3], 8 µmol/kg; in the data set with Rattus norvegicus [4], 17 µmol/kg; with Rattus norvegicus [5], 4.7 µmol/kg; in the data set on Rattus norvegicus [6], 4.6 µmol/kg. Further, the T1/2 in data set [7] was less than 0.033 h. Further, the Solubility in data set [8] is 49000 µg/mL.
For `Cc1cc(C[n+]2cnn(C[C@](O)(c3ccc(F)cc3F)[C@@H](C)c3nc(-c4ccc(C#N)cc4)cs3)c2)cc(C)c1OC(=O)[C@@H]1CCCN1.O=C(O)C(F)(F)F.[Br-]`, the ED50 with Rattus norvegicus [1] was greater than 35 µmol/kg; in the data set on Rattus norvegicus [2] it was greater than 55 µmol/kg; in the data set with Rattus norvegicus [3] it was 17 µmol/kg; in the data set on Rattus norvegicus [4], 18 µmol/kg; in the data set on Rattus norvegicus [5], less than 2.1 µmol/kg; in the data set on Rattus norvegicus [6], 3.5 µmol/kg. In addition, the T1/2 in data set [7] worked out at 2.1 h. Also, the Solubility in data set [8] is greater than 5000 µg/mL.
Turning to `C[C@@H](c1nc(-c2ccc(C#N)cc2)cs1)[C@](O)(Cn1cncn1)c1ccc(F)cc1F` [RAVUCONAZOLE], the ED50 with Rattus norvegicus [2] stood at 11 µmol/kg; with Rattus norvegicus [4], 19 µmol/kg; in the data set on Rattus norvegicus [5], 1.6 µmol/kg. Further, the Solubility in data set [8] was less than 1 µg/mL.
